Sampled rows, rich in hits. Any-hit rate of the full collection: about 2.1%.
PDI inh: inhibitors of human PDI, primary screen, biochemical, turbidity, single point, plate reader; AID 588391, 2011; inhibition, % at 10 µM; 350,000 compounds, 0.052% hits; PDI insulin aggregation turbidity, A650, 90 min;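 active means mean inhibition across replicates of 30% or more, whatever share of single replicates reach that level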
ERp5 block: inhibitors of ERp5-driven insulin aggregation, primary screen, biochemical, turbidity, absorbance 650 nm, single point. AID 651711, 2012. 90 min. inhibition, % at 9.99 µM. 350,000 compounds, 0.05% hits. Protein disulfide-isomerase A6 (Homo sapiens), Q15084;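 active means mean replicate inhibition above about 25%, with every replicate also reaching it, limit read from the data, passing the limit was not always enough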
FN deposit inh: inhibitors of fibronectin matrix deposition, primary screen, AH1F cells, Alexa488-fibronectin fluorescence, plate reader; AID 743247, 2014; inhibition, % at 12.6 µM; 350,000 compounds, 0.086% hits; AH1F fibroblasts, overnight;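 active means mean inhibition across replicates of 30% or more, regardless of how many single replicates reach that level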;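 further: positive control wells lacked labelled fibronectin entirely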
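material = AH1F fibroblast monolayer depositing Alexa488-labelled fibronectin into matrix | amount = 10000 AH1F cells/well | buffer or medium = DMEM plus 2% serum, read in PBS | incubation = 1 h cell adhesion before compound, then overnight fibronectin incubation | detection = fluorescence at 485 nm excitation, 525 nm emission | evaluation = percent inhibition as loss of matrix-bound fibronectin fluorescence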
AF4-AF9 inh: inhibitors of AF4 peptide binding to AF9, primary screen, biochemical, AlphaScreen, biotin-AF4 peptide, FLAG-AF9, single point. Protein AF-9 (Homo sapiens), P42568. inhibition, % at 10 µM. 350,000 compounds, 0.47% hits. AID 651704, 2012;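 active means every replicate reaching a set inhibition limit, whatever the replicate mean, cut at about 25% in these data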;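 further: 0% = plate neutral control median and 100% = total signal loss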
Target sequence (P42568 whole entry, looked up): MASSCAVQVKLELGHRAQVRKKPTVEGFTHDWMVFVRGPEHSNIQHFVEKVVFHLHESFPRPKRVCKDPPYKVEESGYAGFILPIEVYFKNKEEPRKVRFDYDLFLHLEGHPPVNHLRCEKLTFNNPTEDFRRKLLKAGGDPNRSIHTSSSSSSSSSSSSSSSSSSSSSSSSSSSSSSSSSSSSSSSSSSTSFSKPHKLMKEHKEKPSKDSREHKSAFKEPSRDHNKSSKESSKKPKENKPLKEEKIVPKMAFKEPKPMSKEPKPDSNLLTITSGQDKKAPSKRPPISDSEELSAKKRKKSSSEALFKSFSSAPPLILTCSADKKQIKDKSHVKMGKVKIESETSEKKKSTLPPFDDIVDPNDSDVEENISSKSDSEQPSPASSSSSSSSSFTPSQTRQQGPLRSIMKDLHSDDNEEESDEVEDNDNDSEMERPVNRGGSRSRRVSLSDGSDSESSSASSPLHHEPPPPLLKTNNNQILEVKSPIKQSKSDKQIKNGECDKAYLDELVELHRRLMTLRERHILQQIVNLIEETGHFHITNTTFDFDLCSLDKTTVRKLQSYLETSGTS
FGF22 binding: binders of human FGF22 protein, primary screen, FGF22 synaptogenesis inhibitor project, biophysical, thermal shift, single point | activity (Tm shift, normalised), % at 9.99 µM | Fibroblast growth factor 22 (Homo sapiens), Q9HCT0 | AID 651658, 2012 | recombinant FGF22 thermal shift, SYPRO orange fluorescence; percent of sucrose octasulfate shift, DMSO zero | 340,000 compounds, 1.5% hits;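 active means mean Tm shift, scaled 0 neutral to 100 positive control, at about 1.3% or above, every replicate too, limit read from the data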
ARNT-TACC3 inh: disruptors of ARNT/TACC3 protein interaction, primary screen, biochemical, AlphaScreen, single concentration. inhibition, % at 9.99 µM. AlphaScreen His-ARNT PAS-B/GST-TACC3 binding, luminescence; TACC3 fragment carries E629A point mutation. Transforming acidic coiled-coil-containing protein 3 (Homo sapiens), Q9Y6A5. AID 623870, 2012. 390,000 compounds, 0.66% hits;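 active means mean inhibition of replicates at least 50% and at least half of replicates each reaching 50%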;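 further: 0% = complete ARNT plus TACC3 wells and 100% = ARNT alone without TACC3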
* = called active by the depositor.

Results for COc1ccc(S(=O)(=O)Nc2ccc3c(c2)C(=O)N([C@H](C)CO)C[C@H](C)[C@@H](CN(C)C(=O)Cc2ccccc2)OCCCC[C@H](C)O3)cc1 ?
ERp5 block: 0; AF4-AF9 inh: -2; FGF22 binding: -1; ARNT-TACC3 inh: 16

Results for C[C@@H]1CN([C@@H](C)CO)C(=O)c2cc(C3=CCCC3)cnc2O[C@@H]1CN(C)C ?
ERp5 block: 1; FN deposit inh: -8; AF4-AF9 inh: -1; FGF22 binding: 0; ARNT-TACC3 inh: 3

Results for Cc1cccc(N2CCN(C(=O)c3ccc4nc(-c5ccco5)c(-c5ccco5)nc4c3)CC2C)c1 (stereo not given) ?
PDI inh: -3; FN deposit inh: 10; ARNT-TACC3 inh: 11

Results for CCCNC(=O)Nc1ccc2c(c1)C(=O)N(C)C[C@H](OC)[C@@H](C)CN(C(=O)C1CC1)[C@H](C)CO2 ?
ERp5 block: -3; FN deposit inh: -4; AF4-AF9 inh: -1; FGF22 binding: 0; ARNT-TACC3 inh: -7

What do the screens show for `CCOc1ccccc1C(=O)N/N=C/c1cccc2cccnc12`?
PDI inh: 0; ARNT-TACC3 inh: 72*

What do the screens show for `COc1ccc2c3c(n(C)c2c1)[C@H](CO)N(C(=O)C1CCCC1)CC31CCN(C(=O)CC2CC2)CC1`?
ERp5 block: 2; AF4-AF9 inh: 0; FGF22 binding: 0

Results for C/C(=N/NC(=O)C1COc2ccccc2O1)c1ccc(Br)s1 (stereo not given) ?
PDI inh: 3; ERp5 block: -6; FN deposit inh: 0; AF4-AF9 inh: -4; ARNT-TACC3 inh: 7

Results for O=C(N[C@H]1CC[C@@H](CCn2cc(C3CCCC3)nn2)O[C@H]1CO)c1cccnc1 ?
ERp5 block: -3; FN deposit inh: -2; AF4-AF9 inh: -2

How did Cc1ccc(C(=O)OCC(=O)Nc2ccc(C(N)=O)cc2)s1 do in these assays?
PDI inh: -2; ERp5 block: -1; FN deposit inh: -4; AF4-AF9 inh: -4; FGF22 binding: 0; ARNT-TACC3 inh: -4

What do the screens show for `CCCCCCCCCCCCCCCCn1cc[n+](C)c1`?
PDI inh: inconclusive; ERp5 block: 14; FN deposit inh: 34*; AF4-AF9 inh: 11; FGF22 binding: -2; ARNT-TACC3 inh: 2

How did COC(C(=O)N/N=C(\C)c1ccc(O)cc1)c1ccccc1 (stereo not given) do in these assays?
PDI inh: 1; ERp5 block: 0; FN deposit inh: -2; AF4-AF9 inh: -2; FGF22 binding: 0; ARNT-TACC3 inh: 0

How did O=S(=O)(c1cccc2cccnc12)N1CCN(c2ccccn2)CC1 do in these assays?
PDI inh: 27; ERp5 block: 4; FN deposit inh: -16; AF4-AF9 inh: 2; FGF22 binding: 43*; ARNT-TACC3 inh: 3

What do the screens show for `COc1ccc(NC(=O)N(C)C[C@H]2Oc3ccc(NC(=O)C4CC4)cc3CC(=O)N([C@H](C)CO)C[C@@H]2C)cc1`?
ERp5 block: -1; AF4-AF9 inh: -16; FGF22 binding: 0; ARNT-TACC3 inh: -4

Results for Cc1ccc(S(=O)(=O)NNC(=S)Nc2cccc(C)c2C)cc1 ?
PDI inh: 1; ERp5 block: -2; FN deposit inh: -7; AF4-AF9 inh: -6; FGF22 binding: 0; ARNT-TACC3 inh: -3

Results for COc1ccc2c3c([nH]c2c1)[C@H](CO)N(C(=O)c1ccc(F)cc1)CC31CCN(C(=O)Nc2cccc(F)c2)CC1 ?
ERp5 block: 66*; AF4-AF9 inh: 0; FGF22 binding: 0

What do the screens show for `O=C(COc1ccc(F)cc1)Nc1ccc2c(c1)OCCO2`?
PDI inh: -11; ERp5 block: 1; FN deposit inh: -2; AF4-AF9 inh: 9; FGF22 binding: 0

How did O=C(NC(Cc1ccccc1)C(=O)N1CCCCCC1)c1ccccc1 (stereo not given) do in these assays?
PDI inh: 10; ERp5 block: 4; FN deposit inh: 7; AF4-AF9 inh: -2; FGF22 binding: 0; ARNT-TACC3 inh: 0
